From PubChem BioAssay
Kir21 block: Kir2.1 (mouse) channel inhibition; P35561; HEK293-Kir2.1, FluxOR thallium flux fluorescence; hits give low values; B-score at 10 µM; actives 0.85% (n = 310,000);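 active = fluorescence ratio B-score at or below minus 3 SD of library scores, with starting-brightness B-score within 2 SD, cut at about -4.2 in these data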;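 note: channel flux triggered by added potassium and thallium sulfate stimulus; B-score of peak minus minimum fluorescence over baseline after thallium stimulus; more negative B-score means stronger Kir2.1 block with less thallium influx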
KCNK9 inh: inhibitors of human KCNK9 two-pore domain potassium channel; B-score at 10 µM; actives 1.2% (n = 310,000); Q9NPC2; HEK293 KCNK9, FluxOR thallium flux fluorescence; hits give low values; AID 488922;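 active = ratio B-score over 3 SD below the library mean, with starting fluorescence within 5 SD of its mean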;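 note: negative B-score means less thallium flux so channel inhibition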
KCNQ1 inh: inhibitors of human KCNQ1 potassium channel; P51787; CHO-K1 KCNQ1, FluxOR thallium flux fluorescence; hits give high values; actives 1.3% (n = 310,000); B-score at 10 µM;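 active = compounds whose thallium flux B-score, printed positive for inhibition, exceeds three library SD while starting fluorescence stays within three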;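 note: channel opened by potassium depolarization with thallium stimulus after 20 min compound exposure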
KCNQ1 act: human KCNQ1 channel potentiation or activation | P51787 | CHO-K1 KCNQ1, thallium flux FluxOR fluorescence; hits give high values | B-score at 10 µM | actives 0.35% (n = 310,000);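 active = fluorescence ratio B-score, a plate-corrected score, at least three library SD, with initial intensity B-score within 5 SD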
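Schedule – 37 °C overnight plating, 90-min dark dye load, 20-min compound pretreatment · System – stable KCNQ1 CHO-K1 line · Probe or stimulus – thallium- and potassium-containing depolarizing buffer · Measured by – kinetic FluxOR fluorescence, 10 s baseline plus 110 s post-stimulus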
KCNK3 block: human KCNK3 channel inhibition, primary screen; O14649; CHO-KCNK3 thallium flux, FluxOR fluorescence; hits give low values; B-score at 10 µM; actives 0.84% (n = 340,000);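 active = B-score under library mean minus 4 SD, starting fluorescence ratio at most library mean plus 5 SD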;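 note: more negative B-score means stronger inhibition of thallium flux through KCNK3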
hERG protect: compounds protecting human hERG from proarrhythmic drug block; activation (rescue from dofetilide block), less the hit threshold, % at 10 µM; CHO-hERG, FluxOR thallium flux, dofetilide IC70 present; Q12809; actives 0.51% (n = 310,000);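 active = activation above the mean of controls blocked by dofetilide plus 5 SD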;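 note: thallium influx through hERG after potassium depolarization seen as dye fluorescence rise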
The depositor's hits bear a star. Compounds with a hit are over-represented: about 3.8% of the library has one in this group of screens.

What do the screens show for `Cc1ccc(/C=N/NC(=O)c2ccccc2OCc2ccc(F)cc2)o1`?
Kir21 block: 2.25; KCNK9 inh: inactive; KCNQ1 inh: inactive; KCNQ1 act: inactive; KCNK3 block: inactive; hERG protect: -6.1

Results for CCN(CC)CC(=O)Nc1c(C#N)cnn1-c1ccccc1 ?
Kir21 block: 1.35; KCNK9 inh: inactive; KCNQ1 inh: inactive; KCNQ1 act: inactive; KCNK3 block: inactive; hERG protect: -10.0

What do the screens show for `Cc1cccc(N=Nc2ccc(O)c3ncccc23)c1`?
Kir21 block: -0.91; KCNK9 inh: inactive; KCNQ1 inh: inactive; KCNQ1 act: 10*; KCNK3 block: inactive; hERG protect: 2.2

Results for Cc1c(NC(=O)COc2ccc3ccc(=O)oc3c2)c(=O)n(-c2ccccc2)n1C ?
Kir21 block: -2.62; KCNK9 inh: inactive; KCNQ1 inh: inactive; KCNQ1 act: inactive; KCNK3 block: inactive; hERG protect: -11.5

How did Cc1c(O)ccc2cc(S(=O)(=O)c3ccccc3)c(=O)oc12 do in these assays?
Kir21 block: -10.1; KCNK9 inh: inactive; KCNQ1 inh: 11*; KCNQ1 act: inactive; KCNK3 block: inactive; hERG protect: -10.5

What do the screens show for `Cc1nc2ccccc2c2c1C(=O)N(C)C2=O`?
Kir21 block: 1.1; KCNK9 inh: inactive; KCNQ1 inh: inactive; KCNQ1 act: inactive; KCNK3 block: inactive; hERG protect: 5.7*

What do the screens show for `CO/N=C(/CS(=O)Cc1ccccc1Cl)c1ccc(Cl)cc1Cl` (configuration not stated)?
Kir21 block: -5*; KCNK9 inh: inactive; KCNQ1 inh: inactive; KCNQ1 act: inactive; KCNK3 block: inactive; hERG protect: -1.5

What do the screens show for `O=C(c1ccc(N2CCCCC2)c([N+](=O)[O-])c1)N(Cc1ccccc1)c1ccccn1`?
Kir21 block: -1.24; KCNK9 inh: inactive; KCNQ1 inh: inactive; KCNQ1 act: inactive; KCNK3 block: inactive; hERG protect: -18.1

How did COc1ccccc1OCCCCN1CCC(C)CC1 do in these assays?
Kir21 block: -0.01; KCNK9 inh: inactive; KCNQ1 inh: inactive; KCNQ1 act: inactive; KCNK3 block: inactive; hERG protect: -7.9

What do the screens show for `COCC(C)NC(C(=O)Nc1ccc(Cl)c([N+](=O)[O-])c1)c1ccccc1` (configuration not stated)?
Kir21 block: -3.71; KCNK9 inh: inactive; KCNQ1 inh: inactive; KCNQ1 act: inactive; KCNK3 block: inactive; hERG protect: -9.6

Results for COC(=O)c1ccc(-c2sc3nc(N4CCOCC4)c4c(c3c2N)CCCC4)o1 ?
Kir21 block: -0.4; KCNK9 inh: -9.17*; KCNQ1 inh: 6*; KCNQ1 act: inactive; hERG protect: -12.1

What do the screens show for `C[C@@H](C(=O)O)[C@H]1C[C@]1(C)[C@H](NC(=O)OCc1ccccc1)c1ccccc1`?
Kir21 block: 0.57; KCNK9 inh: inactive; KCNQ1 inh: inactive; KCNQ1 act: inactive; KCNK3 block: inactive; hERG protect: -6.8

What do the screens show for `S=c1[nH]nc(COc2ccccc2)n1/N=C/c1ccc(Cl)c(Cl)c1`?
Kir21 block: -1.34; KCNK9 inh: inactive; KCNQ1 inh: inactive; KCNQ1 act: inactive; KCNK3 block: inactive; hERG protect: -7.4

Results for Cc1ccc(C)c(N(C(=O)c2csnn2)C(C(=O)NC2CCCC2)c2cccnc2)c1 (configuration not stated) ?
Kir21 block: -0.28; KCNK9 inh: inactive; KCNQ1 inh: inactive; KCNQ1 act: inactive; KCNK3 block: inactive; hERG protect: -1.8

Results for N#CCc1ccc(NS(=O)(=O)c2ccc(C3CCCCC3)cc2)cc1 ?
Kir21 block: 1.83; KCNK9 inh: -6.94*; KCNQ1 inh: inactive; KCNQ1 act: inactive; KCNK3 block: inactive; hERG protect: -12.8

Results for CN(C)CCCNC(=S)NCC(c1ccc(Cl)cc1Cl)c1c[nH]c2ccccc12 (configuration not stated) ?
Kir21 block: -6.52*; KCNK9 inh: inactive; KCNQ1 inh: inactive; KCNQ1 act: inactive; KCNK3 block: inactive; hERG protect: -14.3

What do the screens show for `CN(CC(=O)Nc1ccc(Cl)cc1)C1=NS(=O)(=O)c2ccccc21`?
KCNK3 block: inactive

How did Cc1cccc(CSc2nnc(CCNC(=O)OC(C)(C)C)o2)c1 do in these assays?
Kir21 block: -6.75*; KCNK9 inh: inactive; KCNQ1 inh: inactive; KCNQ1 act: inactive; KCNK3 block: inactive; hERG protect: -9.9

What do the screens show for `CCC(=O)NC(=S)Nc1ccc(NC(=O)c2ccc([N+](=O)[O-])cc2Cl)cc1`?
Kir21 block: 1.98; KCNK9 inh: inactive; KCNQ1 inh: inactive; KCNQ1 act: inactive; KCNK3 block: inactive; hERG protect: -11.4

Results for CC(=O)Nc1sc(NC(=O)c2ccccc2)nc1-c1cccs1 ?
Kir21 block: 0.73; KCNK9 inh: inactive; KCNQ1 inh: inactive; KCNQ1 act: inactive; KCNK3 block: inactive; hERG protect: 5.5*

How did COC(=O)c1ccc(OC(=O)CCN2c3ccccc3Sc3ccccc32)cc1 do in these assays?
Kir21 block: -0.4; KCNK9 inh: -7.51*; KCNQ1 inh: inactive; KCNQ1 act: inactive; KCNK3 block: inactive; hERG protect: -11.2

What do the screens show for `O=C(O)c1ccc(CSc2nc3ccccc3c(=O)n2-c2ccccc2)cc1`?
Kir21 block: 0.57; KCNK9 inh: inactive; KCNQ1 inh: inactive; KCNQ1 act: inactive; KCNK3 block: inactive; hERG protect: -4.3

What do the screens show for `Cc1noc(C)c1COc1ccccc1C(=O)NCCc1ccccc1`?
KCNK3 block: inactive

What do the screens show for `c1ccc(CSc2nnnn2-c2cccc3ccccc23)nc1`?
Kir21 block: -7.37*; KCNK9 inh: inactive; KCNQ1 inh: inactive; KCNQ1 act: inactive; KCNK3 block: inactive; hERG protect: -8.0

What do the screens show for `Cc1ccc(C(=O)OCC(=O)NCc2cccs2)cc1S(=O)(=O)N1CCOCC1`?
Kir21 block: 1.47; KCNK9 inh: inactive; KCNQ1 inh: inactive; KCNQ1 act: inactive; KCNK3 block: inactive; hERG protect: -11.1

How did CSc1nc2c(c(=O)[nH]1)C(c1ccc(Br)cc1)CC(=O)N2 (configuration not stated) do in these assays?
Kir21 block: -0.12; KCNK9 inh: inactive; KCNQ1 inh: inactive; KCNQ1 act: inactive; KCNK3 block: inactive; hERG protect: 11.1*

Results for COc1ccc(NC(=O)C(=O)N2N=C(C(C)C)CC2(O)C(F)(F)F)cc1 (configuration not stated) ?
Kir21 block: -1.11; KCNK9 inh: inactive; KCNQ1 inh: 6*; KCNQ1 act: inactive; KCNK3 block: inactive; hERG protect: 1.7
